Converted amounts (≈) assume the structure as drawn. The source made the active and inactive calls. The calls are words filed in the database; no cut-off is given here.
What was measured:
[1] = Aqueous solubility of the compound at room temperature measured per 100 ml of solution; format: physicochemical; settings: buffer
Hepatitis C virus [2] = experiment: (§1) Antiviral activity against HCV pseudoparticle harboring HCV envelope protein E1, E2 and HIV proviral DNA infected in HuH7 cells assessed as reduction in viral infection at 10 uM preincubated cells with test compound for 3 hrs followed by viral infection measured after 72 hrs by luciferase reporter gene assay; format: functional, Hepacivirus hominis; settings: Huh-7
Summary of the method: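 Pre-treatment format: Huh-7 cells incubated 3 h at 37 °C with compound in DMEM/10% FBS, then washed to remove unbound compound. Cells were then infected with HCVpp at 37 °C for 72 h. Luciferase readout, normalised to 0.5% DMSO (final).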

Hepatitis C virus [3] = experiment: as §1, with “preincubated viral particle with” for “preincubated”, “cells” for “cells with test compound”, “by test compound addition” for “by viral infection”; format: functional, Hepacivirus hominis; settings: Huh-7
Summary of the method: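 Post-binding format: Huh-7 cells incubated with HCVpp at 4 °C for 3 h, then washed thoroughly to remove unbound virus. Cells were then exposed to compound at 37 °C for 72 h. Luciferase readout, normalised to 0.5% DMSO (final).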

Hepatitis C virus [4] = experiment: Antiviral activity against HCV pseudoparticle harboring HCV envelope protein E1 and E2 and HIV proviral DNA assessed as inhibition of pseudoparticle entry into human Huh7 cells measured after 3 days by luciferase reporter gene assay; format: functional, cell-based, Hepacivirus hominis; settings: Huh-7, 72 h
Summary of the method: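 Huh-7 cells infected with HCVpp with compound at six concentrations spanning the nanomolar range upward, 37 °C. Luciferase read 3 days post-infection, normalised to DMSO-only wells minus uninfected background. Each concentration in triplicate. IC50 is the mean of at least three independent determinations.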

Hepatitis C virus [5] = experiment: Antiviral activity against HCV pseudoparticle harboring HCV envelope protein E1 and E2 and HIV proviral DNA assessed as inhibition of pseudoparticle entry into human Huh7 cells at 5 uM measured after 3 days by luciferase reporter gene assay relative to control; format: functional, Hepacivirus hominis; settings: Huh-7, 72 h
Summary of the method: (§2)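 Huh-7 cells (5 × 10³/well) seeded 24 h, then infected with HCVpp or VSVGpp (HIV pNL4-3 luciferase backbone with HCV E1E2 or VSV G, made in 293T cells) with compound in 1% DMSO at 37 °C. Luciferase read 3 days post-infection. % inhibition = 100 − background-subtracted signal as % of DMSO wells. Duplicates, ≥3 repeats.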

[6] = Cytotoxicity against MDCK cells measured after 48 hrs by alamar blue assay; format: toxicity, cell-based, Canis lupus familiaris; settings: dog
Summary of the method: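 MDCK cells were seeded at 1 × 10⁴ per well and allowed to adhere for 16 h at 37 °C in 5% CO₂. Compounds were added at 0.1, 1, 10 and 100, in triplicate, against 1% DMSO controls, for 48 h. AlamarBlue was then added for 2 h and fluorescence read (ex 530, em 590 nm). Percent viability gave CC50.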

Hepatitis C virus [7] = experiment: Antiviral activity against HCV pseudoparticle harboring HCV envelope protein E1, E2 and HIV proviral DNA infected in HuH7 cells assessed as reduction in viral infection at 10 uM pretreated with virus for 6 hrs followed by compound addition measured after 72 hrs by luciferase reporter gene assay; format: functional, Hepacivirus hominis; settings: Huh-7
Summary of the method: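 Post-entry format: Huh-7 cells incubated with HCVpp at 37 °C for 6 h to allow entry but not reverse transcription, then washed. Compound added at 37 °C for a further 72 h. Luciferase readout, normalised to 0.5% DMSO (final).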

[8] = Selectivity index, ratio of CC50 for MDCK cells to IC50 for HCV pseudoparticle expressing envelope protein E1 and E2 to; format: functional
Summary of the method: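 SI = MDCK CC50 / HCVpp IC50. The IC50 came from HIV pNL4-3 luciferase pseudoparticles carrying HCV E1E2, made in 293T cells. Huh-7 cells (5 × 10³ per well, seeded 24 h earlier) were infected with compound present at 37 °C, and luciferase was read 3 days later. Inhibition was normalised to DMSO wells minus uninfected background. IC50 values are means of at least three independent determinations.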

Hepatitis C virus [9] = experiment: Antiviral activity against HCV pseudoparticle harboring HCV envelope protein E1, E2 and HIV proviral DNA infected in HuH7 cells assessed as reduction in viral infection at 10 uM incubated with virus and compound for 3 hrs by luciferase reporter gene assay; format: functional, Hepacivirus hominis; settings: Huh-7, 3 h
Summary of the method: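 Pre-binding format: Huh-7 cells incubated with compound plus HCVpp at 4 °C for 3 h to allow virus binding. Readout is a luciferase pseudovirus-entry signal, normalised to 0.5% DMSO (final). An anti-CD81 antibody served as positive control.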

[10] = tested on: Vesicular stomatitis virus; experiment: Antiviral activity against VSV pseudoparticle harboring VSV G protein and HIV proviral DNA assessed as inhibition of pseudoparticle entry into human Huh7 cells measured after 3 days by luciferase reporter gene assay; format: functional, cell-based; settings: Huh-7; summary of the method: as §2
[11] = Aqueous solubility of the compound by HPLC method; format: physicochemical; settings: buffer
[12] = Aqueous solubility of the compound at 100 ug/ml incubated for 1 hr; format: physicochemical; settings: buffer

`OC[C@H]1O[C@@H]2O[C@H]3[C@H](O)[C@@H](O)[C@@H](O[C@H]4[C@H](O)[C@@H](O)[C@@H](O[C@H]5[C@H](O)[C@@H](O)[C@@H](O[C@H]6[C@H](O)[C@@H](O)[C@@H](O[C@H]7[C@H](O)[C@@H](O)[C@@H](O[C@H]1[C@H](O)[C@H]2O)O[C@@H]7CO)O[C@@H]6CO)O[C@@H]5CO)O[C@@H]4CO)O[C@@H]3CO` [ALFADEX] showed a solubility [1] of 14.5 g.

With `CC(=O)OC[C@H]1O[C@@H]2O[C@H]3[C@H](OC(C)=O)[C@@H](OC(C)=O)[C@@H](O[C@H]4[C@H](OC(C)=O)[C@@H](OC(C)=O)[C@@H](O[C@H]5[C@H](OC(C)=O)[C@@H](OC(C)=O)[C@@H](O[C@H]6[C@H](OC(C)=O)[C@@H](OC(C)=O)[C@@H](O[C@H]7[C@H](OC(C)=O)[C@@H](OC(C)=O)[C@@H](O[C@H]1[C@H](OC(C)=O)[C@H]2OC(C)=O)O[C@@H]7COC(C)=O)O[C@@H]6COC(C)=O)O[C@@H]5Cn1cc(CNC(=O)[C@]25CCC(C)(C)C[C@@H]2C2=CC[C@@H]6[C@@]7(C)CC[C@H](O)C(C)(C)[C@@H]7CC[C@@]6(C)[C@]2(C)C[C@H]5O)nn1)O[C@@H]4COC(C)=O)O[C@@H]3COC(C)=O` the inhibition at 10 µM (Hepatitis C virus [2]) was 10 to 30%, the inhibition at 10 µM (Hepatitis C virus [3]) was > 90% and the IC50 (Hepatitis C virus [4]) was 1.18 µM. For the same compound, the inhibition at 5 µM (Hepatitis C virus [5]) was 80%, the CC50 at 48 h [6] was > 100 µM and the inhibition at 10 µM (Hepatitis C virus [7]) was 10 to 30%. For the same compound, the “Ratio CC50/IC50” value [8] was >85 and the inhibition at 10 µM (Hepatitis C virus [9]) was 10 to 30%.

For `C=C(C)[C@@H]1CC[C@]2(C(=O)NCc3cn(C[C@H]4O[C@@H]5O[C@H]6[C@H](O)[C@@H](O)[C@@H](O[C@H]7[C@H](O)[C@@H](O)[C@@H](O[C@H]8[C@H](O)[C@@H](O)[C@@H](O[C@H]9[C@H](O)[C@@H](O)[C@@H](O[C@H]%10[C@H](O)[C@@H](O)[C@@H](O[C@H]4[C@H](O)[C@H]5O)O[C@@H]%10CO)O[C@@H]9CO)O[C@@H]8CO)O[C@@H]7CO)O[C@@H]6CO)nn3)CC[C@]3(C)[C@H](CC[C@@H]4[C@@]5(C)CC[C@H](O)C(C)(C)[C@@H]5CC[C@]43C)[C@@H]12`, the inhibition at 5 µM (Hepatitis C virus [5]) was 60% and the inhibition [10] was “Active”.

For `CC1(C)CC[C@]2(C(=O)NCc3cn(C[C@H]4O[C@@H]5O[C@H]6[C@H](O)[C@@H](O)[C@@H](O[C@H]7[C@H](O)[C@@H](O)[C@@H](O[C@H]8[C@H](O)[C@@H](O)[C@@H](O[C@H]9[C@H](O)[C@@H](O)[C@@H](O[C@H]%10[C@H](O)[C@@H](O)[C@@H](O[C@H]4[C@H](O)[C@H]5O)O[C@@H]%10CO)O[C@@H]9CO)O[C@@H]8CO)O[C@@H]7CO)O[C@@H]6CO)nn3)[C@H](O)C[C@]3(C)C(=CC[C@@H]4[C@@]5(C)CC[C@H](O)C(C)(C)[C@@H]5CC[C@]43C)[C@H]2C1`, the inhibition at 10 µM (Hepatitis C virus [2]) was 10 to 30%, the inhibition at 10 µM (Hepatitis C virus [3]) was > 90% and the IC50 (Hepatitis C virus [4]) was 0.25 µM. For the same compound, the inhibition at 5 µM (Hepatitis C virus [5]) was 95%, the CC50 at 48 h [6] was > 100 µM and the inhibition at 10 µM (Hepatitis C virus [7]) was 10 to 30%. The “Ratio CC50/IC50” value [8] was >400 and the inhibition at 10 µM (Hepatitis C virus [9]) was 10 to 30%.

`CC1(C)CC[C@]2(C(=O)O)CC[C@]3(C)C(=CC[C@@H]4[C@@]5(C)CC[C@H](O)C(C)(C)[C@@H]5CC[C@]43C)[C@@H]2C1` [OLEANOLIC_ACID] gave a solubility [11] of 0.05 µg/mL (≈ 0.109 µM).

With `C=C(C)[C@@H]1CC[C@]2(C(=O)NCc3cn(C[C@H]4O[C@@H]5O[C@H]6[C@H](OC(C)=O)[C@@H](OC(C)=O)[C@@H](O[C@H]7[C@H](OC(C)=O)[C@@H](OC(C)=O)[C@@H](O[C@H]8[C@H](OC(C)=O)[C@@H](OC(C)=O)[C@@H](O[C@H]9[C@H](OC(C)=O)[C@@H](OC(C)=O)[C@@H](O[C@H]%10[C@H](OC(C)=O)[C@@H](OC(C)=O)[C@@H](O[C@H]4[C@H](OC(C)=O)[C@H]5OC(C)=O)O[C@@H]%10COC(C)=O)O[C@@H]9COC(C)=O)O[C@@H]8COC(C)=O)O[C@@H]7COC(C)=O)O[C@@H]6COC(C)=O)nn3)CC[C@]3(C)[C@H](CC[C@@H]4[C@@]5(C)CC[C@H](O)C(C)(C)[C@@H]5CC[C@]43C)[C@@H]12` the inhibition at 5 µM (Hepatitis C virus [5]) was 60% and the inhibition [10] was “Active”.

For `CC1(C)CC[C@]2(C(=O)O)[C@H](O)C[C@]3(C)C(=CC[C@@H]4[C@@]5(C)CC[C@H](O)C(C)(C)[C@@H]5CC[C@]43C)[C@@H]2C1`, the CC50 at 48 h [6] was 15.4 µM and the “Ratio CC50/IC50” value [8] was 11.

`C=C(C)[C@@H]1CC[C@]2(C(=O)O)CC[C@]3(C)[C@H](CC[C@@H]4[C@@]5(C)CC[C@H](O)C(C)(C)[C@@H]5CC[C@]43C)[C@@H]12` [BETULINIC ACID] showed a solubility at 1 h [12] of 0.02 µg/mL (≈ 0.0438 µM).

Source: ChEMBL document CHEMBL3877243, “Synthesis and biological evaluation of novel pentacyclic triterpene α-cyclodextrin conjugates as HCV entry inhibitors” (Eur J Med Chem, 2016)
